Data taken from paper PMC3988618 (Messenger (Los Angeles, Calif. : Print), 2012).
Values belong to the compound of their own block, whether it stands above or below them.

Legend:
type 1 InsP3R (InsP3R1) = type 1 InsP3R (InsP3R1) (Mus musculus, UniProt P11881); test: Inhibition of Ins; assay type: cell-based; conditions: for IC50: read-out: Ins P3R antagonism IC50 (inhibition of Ins(1,4,5)P3-induced Ca2+ release), permeabilized L15 fibroblasts overexpressing InsP3R1, Ca2+ release induced by 250 nM Ins(1,4,5)P3
Chain of type 1 InsP3R (InsP3R1) (P11881 whole entry): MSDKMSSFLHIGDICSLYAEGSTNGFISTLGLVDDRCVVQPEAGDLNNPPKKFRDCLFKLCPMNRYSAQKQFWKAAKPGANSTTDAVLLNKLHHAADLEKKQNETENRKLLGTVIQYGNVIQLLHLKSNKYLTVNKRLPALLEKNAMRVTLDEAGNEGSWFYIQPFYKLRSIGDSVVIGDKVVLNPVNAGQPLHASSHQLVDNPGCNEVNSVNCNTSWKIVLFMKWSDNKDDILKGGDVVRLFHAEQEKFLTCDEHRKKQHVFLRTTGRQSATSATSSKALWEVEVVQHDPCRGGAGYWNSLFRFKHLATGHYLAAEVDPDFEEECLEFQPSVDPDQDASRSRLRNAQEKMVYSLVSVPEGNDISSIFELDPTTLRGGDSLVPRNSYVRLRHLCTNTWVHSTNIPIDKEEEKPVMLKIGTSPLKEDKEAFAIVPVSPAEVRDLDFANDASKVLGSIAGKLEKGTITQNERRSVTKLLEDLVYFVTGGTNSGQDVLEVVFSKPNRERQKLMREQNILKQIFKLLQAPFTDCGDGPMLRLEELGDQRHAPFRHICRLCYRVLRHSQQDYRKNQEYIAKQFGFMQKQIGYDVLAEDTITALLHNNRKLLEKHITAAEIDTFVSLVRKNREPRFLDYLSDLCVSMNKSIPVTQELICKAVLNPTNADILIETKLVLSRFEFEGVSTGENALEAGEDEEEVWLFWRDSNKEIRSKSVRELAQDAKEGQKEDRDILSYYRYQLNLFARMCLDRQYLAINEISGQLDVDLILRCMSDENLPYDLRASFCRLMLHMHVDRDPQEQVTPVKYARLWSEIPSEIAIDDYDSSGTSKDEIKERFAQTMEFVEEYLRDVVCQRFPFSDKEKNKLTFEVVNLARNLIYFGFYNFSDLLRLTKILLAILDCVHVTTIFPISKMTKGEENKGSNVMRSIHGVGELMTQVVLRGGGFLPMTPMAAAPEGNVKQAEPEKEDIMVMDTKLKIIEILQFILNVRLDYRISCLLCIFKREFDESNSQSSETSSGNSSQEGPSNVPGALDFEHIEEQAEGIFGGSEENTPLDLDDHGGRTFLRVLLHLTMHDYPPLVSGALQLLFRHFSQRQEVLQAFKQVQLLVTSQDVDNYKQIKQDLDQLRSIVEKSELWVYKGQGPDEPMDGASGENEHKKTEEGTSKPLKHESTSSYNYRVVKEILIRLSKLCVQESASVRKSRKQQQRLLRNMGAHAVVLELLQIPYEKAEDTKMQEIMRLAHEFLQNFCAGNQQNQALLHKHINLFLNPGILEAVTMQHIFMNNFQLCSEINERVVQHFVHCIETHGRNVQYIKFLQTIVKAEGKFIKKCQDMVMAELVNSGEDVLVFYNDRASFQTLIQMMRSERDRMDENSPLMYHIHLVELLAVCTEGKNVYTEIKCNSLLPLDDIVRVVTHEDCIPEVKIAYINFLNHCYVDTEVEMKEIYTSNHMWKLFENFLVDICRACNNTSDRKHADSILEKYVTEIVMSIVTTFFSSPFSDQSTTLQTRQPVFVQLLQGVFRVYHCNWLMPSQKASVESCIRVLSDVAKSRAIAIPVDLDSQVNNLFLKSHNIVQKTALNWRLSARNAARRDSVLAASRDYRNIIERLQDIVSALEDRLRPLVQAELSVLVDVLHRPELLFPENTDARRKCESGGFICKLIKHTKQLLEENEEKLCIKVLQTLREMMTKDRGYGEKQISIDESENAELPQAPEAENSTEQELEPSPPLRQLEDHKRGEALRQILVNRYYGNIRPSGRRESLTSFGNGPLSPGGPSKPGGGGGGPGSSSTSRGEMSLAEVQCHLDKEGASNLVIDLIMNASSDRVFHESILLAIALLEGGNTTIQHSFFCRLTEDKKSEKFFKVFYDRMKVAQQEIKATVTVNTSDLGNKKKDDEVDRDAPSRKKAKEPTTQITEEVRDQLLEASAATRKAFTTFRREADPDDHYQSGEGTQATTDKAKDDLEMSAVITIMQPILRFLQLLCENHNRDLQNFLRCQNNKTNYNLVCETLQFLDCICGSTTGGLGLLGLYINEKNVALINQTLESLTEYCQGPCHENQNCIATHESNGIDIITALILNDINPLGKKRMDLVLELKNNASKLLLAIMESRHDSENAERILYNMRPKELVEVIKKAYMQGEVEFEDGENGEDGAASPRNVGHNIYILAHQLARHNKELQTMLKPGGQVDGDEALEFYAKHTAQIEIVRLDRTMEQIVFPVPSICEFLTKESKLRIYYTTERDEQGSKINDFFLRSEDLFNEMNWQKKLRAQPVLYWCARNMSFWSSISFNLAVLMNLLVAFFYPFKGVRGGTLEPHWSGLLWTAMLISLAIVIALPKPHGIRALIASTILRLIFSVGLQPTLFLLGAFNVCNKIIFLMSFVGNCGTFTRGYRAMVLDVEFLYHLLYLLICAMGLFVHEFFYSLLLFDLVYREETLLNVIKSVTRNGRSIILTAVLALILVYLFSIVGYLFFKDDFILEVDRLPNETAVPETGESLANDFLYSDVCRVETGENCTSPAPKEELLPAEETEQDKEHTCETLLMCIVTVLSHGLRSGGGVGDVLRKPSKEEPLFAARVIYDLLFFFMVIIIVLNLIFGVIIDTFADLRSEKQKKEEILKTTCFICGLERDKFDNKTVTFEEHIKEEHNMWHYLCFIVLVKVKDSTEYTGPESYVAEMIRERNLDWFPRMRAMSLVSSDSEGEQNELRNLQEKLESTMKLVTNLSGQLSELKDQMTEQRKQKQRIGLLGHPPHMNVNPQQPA
Method in brief: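 Mouse InsP3R1-overexpressing L15 fibroblasts, confluent (days 6–8), saponin-permeabilized (40 μg ml−1, 10 min); stores loaded 45 min with 150 nM free 45Ca2+, ATP, NaN3, pH 6.8; 30 °C. Efflux with 1 mM EGTA plus 10 μM thapsigargin, sampled every 2 min; Ins(1,4,5)P3 given 2 min, compound 6 min around it. Release taken as fractional loss over basal leak; Hill fits; 3–4 experiments in duplicate.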

InsP3R [1] = conditions: bovine adrenal cortex microsomes; ref Poitras, 1993; cited from earlier work
InsP3R [2] = conditions: ref Vandeput, 2007; cited from earlier work
[3] = biological target: T1, human type I Ins(1,4,5)P3 5-phosphatase (Homo sapiens, UniProt Q14642); test: Ins; assay type: biochemical; conditions: ratio of IC50 values
T1 sequence (Q14642 1-412): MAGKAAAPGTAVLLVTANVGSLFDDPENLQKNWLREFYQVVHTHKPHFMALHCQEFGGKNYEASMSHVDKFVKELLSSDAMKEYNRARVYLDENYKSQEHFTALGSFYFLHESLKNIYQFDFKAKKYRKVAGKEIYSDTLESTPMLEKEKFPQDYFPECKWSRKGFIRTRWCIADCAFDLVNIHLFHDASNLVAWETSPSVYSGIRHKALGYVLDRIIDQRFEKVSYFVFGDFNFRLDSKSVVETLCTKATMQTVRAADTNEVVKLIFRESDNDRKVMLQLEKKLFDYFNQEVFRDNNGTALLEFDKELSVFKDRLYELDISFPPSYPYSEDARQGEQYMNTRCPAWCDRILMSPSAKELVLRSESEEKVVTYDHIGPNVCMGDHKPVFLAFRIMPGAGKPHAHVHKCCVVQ
Method in brief: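 Recombinant human type I Ins(1,4,5)P3 5-phosphatase; inhibition by test compound read by malachite green phosphate detection with 1.0 μmol Ins(1,4,5)P3 substrate.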

SMILES: O=P(O)(O)Oc1ccc(OP(=O)(O)O)c(OP(=O)(O)O)c1 [Compound 2, Benzene 1,2,4-trisphosphate]
Blocking of [3H]Ins(1,4,5)P3 binding, fold weaker than Ins(1,4,5)P3 (InsP3R [1]): ~10,000 fold

SMILES: O=P(O)(O)Oc1cc(OP(=O)(O)O)c(-c2cc(OP(=O)(O)O)c(OP(=O)(O)O)cc2OP(=O)(O)O)cc1OP(=O)(O)O [Compound 8, 2,2′,4,4′,5,5′-Biphenylhexakisphosphate]
5-phosphatase inhibition, fold more potent than (10) [3]: ≥ 20 fold
5-phosphatase inhibition, times better than (4) [3]: ~4 times
Mode of inhibition at the InsP3R (type 1 InsP3R (InsP3R1); 200 nM compound at various Ins(1,4,5)P3 concentrations, Lineweaver-Burk plot): competitive inhibitor
Effect on Ins(1,4,5)P3-induced Ca2+ release (type 1 InsP3R (InsP3R1); 200 nM compound, low (0.1 μM) Ins(1,4,5)P3, not at high (3 μM) Ins(1,4,5)P3): strongly inhibited
IC50 (type 1 InsP3R (InsP3R1)): 187 nM

SMILES: O=P(O)(O)Oc1cc(OP(=O)(O)O)c(OP(=O)(O)O)cc1OCCOc1cc(OP(=O)(O)O)c(OP(=O)(O)O)cc1OP(=O)(O)O [Compound 9]
5-phosphatase inhibition, fold weaker than (8) [3]: 7 fold
IC50 (type 1 InsP3R (InsP3R1)): 380 nM

Second part, led by results:

Kd (type 1 InsP3R (InsP3R1); read-out: apparent Kd for Ins(1,4,5)P3 at the receptor, absence of (8), Lineweaver-Burk plot of Ca2+ release): 400 nM
SMILES: O=P(O)(O)O[C@@H]1[C@H](O)[C@H](O)[C@@H](OP(=O)(O)O)[C@H](OP(=O)(O)O)[C@H]1O [Compound 1, Myo-inositol 1,4,5-trisphosphate, reference compound]

IC50 (type 1 InsP3R (InsP3R1)): 417 nM
SMILES: O=P(O)(O)Oc1cc(OP(=O)(O)O)cc(-c2c(OP(=O)(O)O)cc(OP(=O)(O)O)cc2OP(=O)(O)O)c1 [Compound 4, biphenyl 2,3′,4,5′,6-pentakisphosphate, reference compound]
IC50 as Ins(1,4,5)P3 receptor antagonist (InsP3R [2]): low micromolar range

IC50 (type 1 InsP3R (InsP3R1)): > 5000 nM
Inhibition of Ca2+ release (type 1 InsP3R (InsP3R1); up to 10 μM compound, 250 nM Ins(1,4,5)P3): ineffective
SMILES: O=P(O)(O)Oc1ccc(OCCOc2ccc(OP(=O)(O)O)c(OP(=O)(O)O)c2)cc1OP(=O)(O)O [Compound 10]
